Results of several laboratories.
Each line is one published result; the experiments were not run side by side.
Target: Cyclin-dependent kinase 11A (CDK11A, Homo sapiens, UniProt Q9UQ88)
Residues used in one study (Q9UQ88 1-783): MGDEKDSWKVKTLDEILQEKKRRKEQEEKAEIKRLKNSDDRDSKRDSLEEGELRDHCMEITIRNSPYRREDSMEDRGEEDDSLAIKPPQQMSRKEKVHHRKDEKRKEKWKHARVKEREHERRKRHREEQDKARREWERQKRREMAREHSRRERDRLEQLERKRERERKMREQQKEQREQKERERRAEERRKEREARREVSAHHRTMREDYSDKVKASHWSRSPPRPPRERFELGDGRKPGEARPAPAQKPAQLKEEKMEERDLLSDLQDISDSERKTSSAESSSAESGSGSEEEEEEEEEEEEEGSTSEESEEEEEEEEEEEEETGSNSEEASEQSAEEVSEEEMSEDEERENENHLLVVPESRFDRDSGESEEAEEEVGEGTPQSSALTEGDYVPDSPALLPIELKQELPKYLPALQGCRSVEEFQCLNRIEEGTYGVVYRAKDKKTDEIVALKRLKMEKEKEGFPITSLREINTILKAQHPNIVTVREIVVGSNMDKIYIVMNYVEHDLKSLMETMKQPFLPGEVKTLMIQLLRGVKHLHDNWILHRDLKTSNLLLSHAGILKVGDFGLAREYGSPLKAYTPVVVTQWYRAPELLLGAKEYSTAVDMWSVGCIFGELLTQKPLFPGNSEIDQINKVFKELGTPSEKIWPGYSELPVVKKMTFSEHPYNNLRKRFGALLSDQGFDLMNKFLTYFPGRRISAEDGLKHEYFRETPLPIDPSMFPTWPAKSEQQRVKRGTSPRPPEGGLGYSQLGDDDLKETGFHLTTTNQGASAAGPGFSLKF

| SMILES | read-out | method | tested at | remaining binding [%] |
| --- | --- | --- | --- | --- |
| O=C(NCCCN1CCOCC1)c1ccc(Nc2nccc(-c3cc4ccccc4s3)n2)cc1 | binding | competition with immobilised ligand | 1 µM | 56 |
| COc1ccnn2ncc(-c3ccnc(N(C)C)n3)c12 | binding | – | 1 µM | 100 |
| CNC(=O)c1ccc(Nc2ncc(C(F)(F)F)c(NCc3nccnc3N(C)S(C)(=O)=O)n2)cc1 | binding | competition with immobilised ligand | 0.1 µM | 77 |
| C=CC(=O)N1CCC(C(=O)NCC(=O)N2CCN(c3nc(-c4cnc(N)nc4C(F)F)nc(N4CCOCC4)n3)CC2)CC1 | binding | competition with immobilised ligand | 1 µM | 97 |
| CN(C)c1nccc(-c2cnn3ncccc23)n1 | binding | – | 1 µM | 92 |
| NS(=O)(=O)c1cc(NC(=O)C2(c3ccccc3Cl)CC2)ccc1Oc1cccc(Cl)c1 | binding | competition with immobilised ligand | 1 µM | 73 |
| O=C(Nc1c[nH]nc1C(=O)NC1CCNCC1)c1cc(F)cc(F)c1 | binding | competition with immobilised ligand | 1 µM | 100 |
| F[C@@H]1CCN(c2nccc(-c3cnn4ncccc34)n2)C1 | binding | – | 1 µM | 100 |
| CNC(=O)Nc1ccc2c(c1)[C@@]1(CC2)OC(=O)N(CC(=O)N(Cc2ccc(F)cc2)[C@@H](C)C(F)(F)F)C1=O | binding | competition with immobilised ligand | 1 µM | 94 |
| O=C(c1ccc(Nc2ncc(Cl)c(-c3ccc(Cl)s3)n2)cc1)N1CCC(N2CCCC2)CC1 | binding | competition with immobilised ligand | 1 µM | 39 |
| C[C@@H](c1ccc(-n2cnc3c(N)ncnc32)cc1)N1CCc2nn(C)c(Cc3ccccc3)c2C1=O | binding | competition with immobilised ligand | 0.1 µM | 100 |
| COc1cnc(Nc2cccc(S(N)(=O)=O)c2)nc1N1CCN(c2ccccc2)CC1 | binding | competition with immobilised ligand | 1 µM | 93 |
| O=C(c1ccc(Nc2ncc(Cl)c(-c3cc4ccccc4s3)n2)cc1)N1CCC(N2CCCC2)CC1 | binding | competition with immobilised ligand | 1 µM | 85 |
| CNC(=O)[C@@H]1CC[C@@H](n2c(-c3ccc4cnccc4c3)nc3ccc(C(=O)NCc4cccc(C(N)=O)c4)cc32)C1 | binding | competition with immobilised ligand | 1 µM | 100 |
| CC(=O)N1CCC(c2ccc(C(=O)NC3=NCCN3)cc2C(F)(F)F)CC1 | binding | competition with immobilised ligand | 1 µM | 100 |
| Cc1cnn2ncc(-c3ccnc(N(C)C)n3)c2c1 | binding | – | 1 µM | 100 |
| Cc1noc([C@H]2C[C@@H](c3ccc(C(F)(F)F)cc3)CN(C(=O)N3CCS(=O)(=O)C3)C2)n1 | binding | competition with immobilised ligand | 1 µM | 100 |
| N[C@H]1CCN(c2nccc(-c3cnn4ncccc34)n2)C1 | binding | – | 1 µM | 82 |
| c1cncc(-c2cccc(Nc3nccc(NC4CCCCC4)n3)c2)c1 | binding | competition with immobilised ligand | 10 µM | 98 |
| CCC(=O)N[C@H]1CC[C@@H](C(=O)N(C)c2ccc(-c3nc4ccccc4o3)cc2)C1 | cell-free assay | competition with immobilised ligand | 1 µM | 97 |
| C[C@H]1CCN(c2nccc(-c3cnn4ncccc34)n2)C1 | binding | – | 1 µM | 81 |
